Legend:
Format in all cases: functional
HL-60(TB) = assay: Cytotoxicity against human HL-60(TB) cells assessed as growth inhibition after 48 hrs by SRB assay; settings: HL-60, 48 h
Method in brief: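 NCI 60-cell panel, leukemia subpanel. Five-dose screen at 10-fold dilutions from 10−4 to 10−8 M with 48 h drug exposure. GI50 is the molar concentration giving 50% reduction in net cell growth compared with cell numbers on day 0.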

K562 = assay: Cytotoxicity against human K562 cells assessed as growth inhibition after 48 hrs by SRB assay; settings: K562, 48 h
Method in brief: (§1)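 NCI 60-cell panel; compounds passing a single-dose screen (10−5 M, 48 h) were tested at five 10-fold dilutions (10−4 to 10−8 M) with 48 h drug exposure. GI50 is the molar concentration giving 50% reduction in net cell growth relative to cell numbers on day 0.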

MOLT-4 = assay: Cytotoxicity against human MOLT4 cells assessed as growth inhibition after 48 hrs by SRB assay; settings: MOLT-4, 48 h; method in brief: as §1
RPMI-8226 = assay: Cytotoxicity against human RPMI8226 cells assessed as growth inhibition after 48 hrs by SRB assay; settings: RPMI-8226, 48 h; method in brief: as §1
NCI-H226 = assay: Cytotoxicity against human NCI-H226 cells assessed as growth inhibition after 48 hrs by SRB assay; settings: NCI-H226, 48 h; method in brief: as §1
NCI-H23 = assay: Cytotoxicity against human NCI-H23 cells assessed as growth inhibition after 48 hrs by SRB assay; settings: NCI-H23, 48 h; method in brief: as §1
NCI-H460 = assay: Cytotoxicity against human NCI-H460 cells assessed as growth inhibition after 48 hrs by SRB assay; settings: NCI-H460, 48 h; method in brief: as §1
HCC 2998 = assay: Cytotoxicity against human HCC2998 cells assessed as growth inhibition after 48 hrs by SRB assay; settings: HCC 2998, 48 h; method in brief: as §1
[1] = Cytotoxicity against human HCT116 cells assessed as growth inhibition after 48 hrs by SRB assay; settings: HCT-116, 48 h; method in brief: as §1
[2] = Cytotoxicity against human HCT15 cells assessed as growth inhibition after 48 hrs by SRB assay; settings: HCT-15, 48 h; method in brief: as §1
HT-29 = assay: Cytotoxicity against human HT-29 cells assessed as growth inhibition after 48 hrs by SRB assay; settings: HT-29, 48 h; method in brief: as §1
KM12 = assay: Cytotoxicity against human KM12 cells assessed as growth inhibition after 48 hrs by SRB assay; settings: KM12, 48 h; method in brief: as §1
SW-620 = assay: Cytotoxicity against human SW620 cells assessed as growth inhibition after 48 hrs by SRB assay; settings: SW-620, 48 h
SF-268 = assay: Cytotoxicity against human SF268 cells assessed as growth inhibition after 48 hrs by SRB assay; settings: SF-268, 48 h; method in brief: as §1
SF-295 = assay: Cytotoxicity against human SF295 cells assessed as growth inhibition after 48 hrs by SRB assay; settings: SF-295, 48 h; method in brief: as §1
SF-539 = assay: Cytotoxicity against human SF539 cells assessed as growth inhibition after 48 hrs by SRB assay; settings: SF-539, 48 h; method in brief: as §1
SNB-19 = assay: Cytotoxicity against human SNB19 cells assessed as growth inhibition after 48 hrs by SRB assay; settings: SNB-19, 48 h; method in brief: as §1
SNB-75 = assay: Cytotoxicity against human SNB75 cells assessed as growth inhibition after 48 hrs by SRB assay; settings: SNB-75, 48 h
U-251 = assay: Cytotoxicity against human U251 cells assessed as growth inhibition after 48 hrs by SRB assay; settings: U-251, 48 h
LOX IMVI = assay: Cytotoxicity against human LOXIMVI cells assessed as growth inhibition after 48 hrs by SRB assay; method in brief: as §1
M14 = assay: Cytotoxicity against human M14 cells assessed as growth inhibition after 48 hrs by SRB assay; settings: M14, 48 h; method in brief: as §1
MDA-MB-435 = assay: Cytotoxicity against human MDA-MB-435 cells assessed as growth inhibition after 48 hrs by SRB assay; settings: MDA-MB-435, 48 h; method in brief: as §1
SK-MEL-5 = assay: Cytotoxicity against human SK-MEL-5 cells assessed as growth inhibition after 48 hrs by SRB assay; settings: SK-MEL-5, 48 h; method in brief: as §1
[3] = Cytotoxicity against human UACC62 cells assessed as growth inhibition after 48 hrs by SRB assay; settings: UACC-62, 48 h
IGROV-1 = assay: Cytotoxicity against human IGROV1 cells assessed as growth inhibition after 48 hrs by SRB assay; settings: IGROV-1, 48 h; method in brief: as §1
[4] = Cytotoxicity against human OVCAR3 cells assessed as growth inhibition after 48 hrs by SRB assay; settings: OVCAR-3, 48 h; method in brief: as §1
[5] = Cytotoxicity against human OVCAR4 cells assessed as growth inhibition after 48 hrs by SRB assay; settings: OVCAR-4, 48 h; method in brief: as §1
[6] = Cytotoxicity against human OVCAR5 cells assessed as growth inhibition after 48 hrs by SRB assay; settings: OVCAR-5, 48 h; method in brief: as §1
[7] = Cytotoxicity against human OVCAR8 cells assessed as growth inhibition after 48 hrs by SRB assay; settings: OVCAR-8, 48 h; method in brief: as §1
[8] = Cytotoxicity against human NCI-ADR-RES cells assessed as growth inhibition after 48 hrs by SRB assay; method in brief: as §1
SK-OV-3 = assay: Cytotoxicity against human SKOV3 cells assessed as growth inhibition after 48 hrs by SRB assay; settings: SK-OV-3, 48 h; method in brief: as §1
786-0 = assay: Cytotoxicity against human 786-0 cells assessed as growth inhibition after 48 hrs by SRB assay; settings: 786-0, 48 h; method in brief: as §1
A498 = assay: Cytotoxicity against human A498 cells assessed as growth inhibition after 48 hrs by SRB assay; settings: A498, 48 h; method in brief: as §1
RXF 393 = assay: Cytotoxicity against human RXF393 cells assessed as growth inhibition after 48 hrs by SRB assay; settings: RXF 393, 48 h; method in brief: as §1
SN12C = assay: Cytotoxicity against human SN12C cells assessed as growth inhibition after 48 hrs by SRB assay; method in brief: as §1
TK-10 = assay: Cytotoxicity against human TK10 cells assessed as growth inhibition after 48 hrs by SRB assay; settings: TK-10, 48 h
[9] = Cytotoxicity against human UO31 cells assessed as growth inhibition after 48 hrs by SRB assay; settings: UO-31, 48 h
[10] = Cytotoxicity against human PC3 cells assessed as growth inhibition after 48 hrs by SRB assay; settings: PC-3, 48 h; method in brief: as §1
DU-145 = assay: Cytotoxicity against human DU145 cells assessed as growth inhibition after 48 hrs by SRB assay; settings: DU-145, 48 h; method in brief: as §1
MCF7 = assay: Cytotoxicity against human MCF7 cells assessed as growth inhibition after 48 hrs by SRB assay; settings: MCF7, 48 h; method in brief: as §1
MDA-MB-231 = assay: Cytotoxicity against human MDA-MB-231 cells assessed as growth inhibition after 48 hrs by SRB assay; settings: MDA-MB-231, 48 h; method in brief: as §1
[11] = Cytotoxicity against human Hs578T cells assessed as growth inhibition after 48 hrs by SRB assay; settings: Hs-578T; method in brief: as §1
BT-549 = assay: Cytotoxicity against human BT549 cells assessed as growth inhibition after 48 hrs by SRB assay; settings: BT-549, 48 h; method in brief: as §1

## COc1ccc(/C(C#N)=C/c2cc3ccccc3o2)cc1OC
HL-60(TB)
  GI50: 481 nM
K562
  GI50: 467 nM
MOLT-4
  GI50: 548 nM
RPMI-8226
  GI50: 1320 nM
NCI-H226
  GI50: 34.5 µM
NCI-H23
  GI50: 3.11 µM
NCI-H460
  GI50: 472 nM
HCC 2998
  GI50: 2330 nM
[1]
  GI50: 418 nM
[2]
  GI50: 469 nM
HT-29
  GI50: 373 nM
KM12
  GI50: 356 nM
SW-620
  GI50: 388 nM
SF-268
  GI50: 2050 nM
SF-295
  GI50: 708 nM
SF-539
  GI50: 1560 nM
SNB-19
  GI50: 5.55 µM
SNB-75
  GI50: 1780 nM
U-251
  GI50: 760 nM
LOX IMVI
  GI50: 930 nM
M14
  GI50: 437 nM
MDA-MB-435
  GI50: 229 nM
SK-MEL-5
  GI50: 564 nM
[3]
  GI50: 557 nM
IGROV-1
  GI50: 1270 nM
[4]
  GI50: 279 nM
[5]
  GI50: 7.19 µM
[6]
  GI50: 5230 nM
[7]
  GI50: 3.98 µM
[8]
  GI50: 317 nM
SK-OV-3
  GI50: 2490 nM
786-0
  GI50: 5.84 µM
A498
  GI50: 540 nM
RXF 393
  GI50: 1300 nM
SN12C
  GI50: 956 nM
TK-10
  GI50: 2280 nM
[9]
  GI50: 3.79 µM
[10]
  GI50: 2410 nM
DU-145
  GI50: 1300 nM
MCF7
  GI50: 446 nM
MDA-MB-231
  GI50: 1210 nM
[11]
  GI50: 1880 nM
BT-549
  GI50: 950 nM

## COc1cc(/C(C#N)=C/c2cc3ccccc3[nH]2)cc(OC)c1OC
HL-60(TB)
  GI50: < 10 nM
K562
  GI50: < 10 nM
MOLT-4
  GI50: 23 nM
RPMI-8226
  GI50: < 10 nM
NCI-H226
  GI50: < 0.01 µM
NCI-H23
  GI50: < 0.01 µM
NCI-H460
  GI50: < 10 nM
HCC 2998
  GI50: 18 nM
[1]
  GI50: < 10 nM
[2]
  GI50: < 10 nM
HT-29
  GI50: < 10 nM
KM12
  GI50: < 10 nM
SW-620
  GI50: < 10 nM
SF-268
  GI50: 15 nM
SF-295
  GI50: < 10 nM
SF-539
  GI50: < 10 nM
SNB-19
  GI50: < 0.01 µM
SNB-75
  GI50: < 10 nM
U-251
  GI50: < 10 nM
LOX IMVI
  GI50: < 10 nM
M14
  GI50: < 10 nM
MDA-MB-435
  GI50: < 10 nM
SK-MEL-5
  GI50: < 10 nM
[3]
  GI50: < 10 nM
IGROV-1
  GI50: < 10 nM
[4]
  GI50: < 10 nM
[5]
  GI50: 15.2 µM
[6]
  GI50: 80 nM
[7]
  GI50: < 0.01 µM
[8]
  GI50: < 10 nM
SK-OV-3
  GI50: < 10 nM
786-0
  GI50: < 0.01 µM
A498
  GI50: < 10 nM
RXF 393
  GI50: < 10 nM
SN12C
  GI50: < 10 nM
TK-10
  GI50: < 10 nM
[9]
  GI50: < 0.01 µM
[10]
  GI50: < 10 nM
DU-145
  GI50: < 10 nM
MCF7
  GI50: 16 nM
MDA-MB-231
  GI50: 14 nM
[11]
  GI50: < 10 nM
BT-549
  GI50: < 10 nM

Source: ChEMBL document CHEMBL3407388, “Synthesis, anticancer activity and molecular docking studies on a series of heterocyclic trans-cyanocombretastatin analogues as antitubulin agents” (2015)
